These results are taken from ChEMBL document CHEMBL1138661, “Design, synthesis, and structure-activity relationship studies of 3,4,6-triphenylpyran-2-ones as selective cyclooxygenase-2 inhibitors” (J Med Chem, 2004).

SMILES strings stand for the structures.

The target of assay [1] is T1, Prostaglandin G/H synthase 1 (Ovis aries, UniProt P05979).
T1 sequence (P05979 whole entry): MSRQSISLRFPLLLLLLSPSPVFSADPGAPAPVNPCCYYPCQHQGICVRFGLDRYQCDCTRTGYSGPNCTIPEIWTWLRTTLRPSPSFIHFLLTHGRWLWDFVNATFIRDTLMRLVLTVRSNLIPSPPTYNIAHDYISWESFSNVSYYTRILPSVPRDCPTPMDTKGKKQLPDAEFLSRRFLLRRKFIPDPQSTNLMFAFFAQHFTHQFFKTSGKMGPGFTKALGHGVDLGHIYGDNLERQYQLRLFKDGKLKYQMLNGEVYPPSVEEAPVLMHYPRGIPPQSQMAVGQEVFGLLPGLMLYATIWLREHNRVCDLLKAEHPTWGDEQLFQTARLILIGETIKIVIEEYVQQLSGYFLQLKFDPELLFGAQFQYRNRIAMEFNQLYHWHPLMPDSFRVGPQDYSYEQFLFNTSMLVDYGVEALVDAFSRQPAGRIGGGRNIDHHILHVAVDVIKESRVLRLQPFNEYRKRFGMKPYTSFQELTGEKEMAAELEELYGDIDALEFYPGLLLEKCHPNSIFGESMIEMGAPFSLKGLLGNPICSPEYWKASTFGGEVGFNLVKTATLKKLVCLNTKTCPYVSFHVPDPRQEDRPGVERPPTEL
Briefly: Inhibition of ovine Prostaglandin G/H synthase 1. The essentials:
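Ovine COX-1 with heme in 0.1 M Tris-HCl pH 8.0, 5 mM EDTA, 2 mM phenol. Test drug from DMSO stock at 0.001–100 μM final, preincubated 5 min at 37 °C. Arachidonic acid added, stopped with 1 M HCl after 2 min. IC50 from concentration–inhibition curve, duplicate determinations.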

The species named for assay [2] is Rattus norvegicus. Briefly: Percent inhibition of analgesic activity in a rat model 4% NaCl-induced abdominal constriction assay at 60 min. The format is functional, Abdomen. The gist of the method: (§1)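 Male Sprague-Dawley rats given test compound orally at 5 mg/kg. Writhing (abdominal constriction) induced by 4% NaCl. Inhibition of writhing scored at 30 or 60 min after dosing. Mean ± SEM, n = 4-6.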

The species entered for assay [3] is Rattus norvegicus. Briefly: Percent inhibition of analgesic activity in a rat model 4% NaCl-induced abdominal constriction assay at 30 min. The format is functional, Abdomen. The gist of the method:
as §1

The target of assay [4] is T2, Prostaglandin G/H synthase 2 (Rattus norvegicus) (UniProt P35355).
T2 sequence (whole entry): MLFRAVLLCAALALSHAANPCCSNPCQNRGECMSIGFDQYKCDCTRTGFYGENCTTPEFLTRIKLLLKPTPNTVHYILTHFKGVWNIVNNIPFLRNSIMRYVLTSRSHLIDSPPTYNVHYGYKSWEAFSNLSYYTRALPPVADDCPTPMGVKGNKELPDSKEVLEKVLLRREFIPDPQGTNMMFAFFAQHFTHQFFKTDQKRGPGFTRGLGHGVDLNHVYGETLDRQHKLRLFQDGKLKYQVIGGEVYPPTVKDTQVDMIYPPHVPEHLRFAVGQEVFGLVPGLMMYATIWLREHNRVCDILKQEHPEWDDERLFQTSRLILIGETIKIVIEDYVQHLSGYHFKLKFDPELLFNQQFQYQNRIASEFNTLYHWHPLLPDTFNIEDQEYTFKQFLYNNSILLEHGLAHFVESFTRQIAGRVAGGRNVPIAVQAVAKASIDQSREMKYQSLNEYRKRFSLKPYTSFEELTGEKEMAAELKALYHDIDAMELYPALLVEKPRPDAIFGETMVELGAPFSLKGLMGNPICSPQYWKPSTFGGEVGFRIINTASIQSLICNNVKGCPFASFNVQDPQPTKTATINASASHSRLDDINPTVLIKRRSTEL

For orientation: IC50 means the concentration that gives 50% inhibition. Read a low IC50 as inhibition by little substance. The Inhibition is how much of the control response was suppressed. Lower therefore signals a weak effect. For the compound `CSc1ccc(-c2cc(-c3ccccc3)c(-c3ccc(S(C)(=O)=O)cc3)c(=O)o2)cc1`, in assay [1], the IC50 amounted to 37.7 µM. Further, the Inhibition in assay [2] was determined as 64.7%; in assay [3], 72%. Also, the ID50 in assay [4] worked out at 7.9 mg/kg.
On to `CS(=O)(=O)c1ccc(-c2c(-c3ccccc3)cc(-c3ccccc3)oc2=O)cc1`, for which the IC50 in assay [1] is more than 100 µM.
Still for that read-out and setting: under `COc1ccc(-c2cc(-c3cccnc3)c(-c3ccc(S(C)(=O)=O)cc3)c(=O)o2)cc1` stands 0.44 µM.
Take `COc1ccc(-c2cc(-c3ccccc3)c(-c3ccc(N=[N+]=[N-])cc3)c(=O)o2)cc1`: the IC50 in assay [1] is more than 100 µM. Also, the Inhibition was found to be 55.5% in assay [2] and 47.2% in assay [3]. Moreover, in assay [4], the ID50 came out at 5.6 mg/kg.
`CS(=O)(=O)c1ccc(-c2c(-c3cccnc3)cc(-c3ccccc3)oc2=O)cc1`: 3 µM corresponded to half-maximal inhibition in assay [1] (IC50).
Same read-out and setting: the value for `CS(=O)(=O)c1ccc(-c2c(-c3ccccc3)cc(-c3ccc(F)cc3)oc2=O)cc1` was more than 100 µM.
On the same count and under the same terms, the value for `CS(=O)(=O)c1ccc(-c2c(-c3ccccc3)cc(-c3ccc(C(F)(F)F)cc3)oc2=O)cc1` was more than 100 µM; that for `COc1ccc(-c2cc(-c3ccc(S(C)(=O)=O)cc3)c(-c3ccc(F)cc3)c(=O)o2)cc1` was 10.7 µM.
In the case of `Cc1ccc(-c2cc(C(F)(F)F)nn2-c2ccc(S(N)(=O)=O)cc2)cc1` [CELECOXIB], the Inhibition in assay [3] is reported as 69.33%.
Turning to `CS(=O)(=O)c1ccc(-c2cc(-c3ccc(F)cc3)oc(=O)c2-c2ccccc2)cc1`, half-maximal inhibition in assay [1] (IC50) was put at 11 µM.
As to `CS(=O)(=O)c1ccc(-c2cc(-c3ccccc3)oc(=O)c2-c2ccccc2)cc1`, in assay [1], the half-inhibitory concentration (IC50) is more than 100 µM.
Still for that read-out and setting: under `CCOc1ccc(-c2cc(-c3ccccc3)c(-c3ccc(N=[N+]=[N-])cc3)c(=O)o2)cc1` stands more than 100 µM; under `CS(=O)(=O)c1ccc(-c2cc(-c3ccccc3)oc(=O)c2-c2cccnc2)cc1`, 3.2 µM.
On the same count and under the same terms, the value for `CCc1ccc(-c2cc(-c3ccc(S(C)(=O)=O)cc3)c(-c3ccccc3)c(=O)o2)cc1` was more than 100 µM; that for `Cc1ccc(-c2cc(-c3ccc(S(C)(=O)=O)cc3)c(-c3ccccc3)c(=O)o2)cc1` was more than 100 µM.
The same measure, in the same setting: the value for `CS(=O)(=O)c1ccc(-c2c(-c3ccccc3)cc(-c3ccc(O)cc3)oc2=O)cc1` was more than 100 µM; that for `CSc1ccc(-c2cc(-c3ccc(F)cc3)c(-c3ccc(S(C)(=O)=O)cc3)c(=O)o2)cc1` was more than 100 µM.
`CS(=O)(=O)c1ccc(-c2c(-c3ccccc3)cc(-c3ccc([N+](=O)[O-])cc3)oc2=O)cc1` yielded an IC50 in assay [1] of more than 100 µM.
Same read-out and setting: under `CSc1ccc(-c2cc(-c3ccccc3)c(-c3ccc(N=[N+]=[N-])cc3)c(=O)o2)cc1` stands 30 µM; under `Cc1ccc(-c2cc(-c3ccccc3)c(-c3ccc(S(C)(=O)=O)cc3)c(=O)o2)cc1`, more than 100 µM; under `CS(=O)(=O)c1ccc(-c2cc(-c3ccc(C(F)(F)F)cc3)oc(=O)c2-c2ccccc2)cc1`, 25.3 µM.
On the same count and under the same terms, the value for `CS(=O)(=O)c1ccc(-c2cc(-c3ccccc3)c(-c3ccccc3)c(=O)o2)cc1` was more than 100 µM.
The compound `CS(=O)(=O)c1ccc(-c2cc(-c3ccccc3)oc(=O)c2-c2ccncc2)cc1` showed a concentration for half-maximal inhibition (IC50) in assay [1] of more than 100 µM.
For `CSc1ccc(-c2cc(-c3ccc(S(C)(=O)=O)cc3)c(-c3ccccc3)c(=O)o2)cc1`, half-maximal inhibition in assay [1] (IC50) was put at 31.2 µM. In other words, the double-digit micromolar range.
The same measure, in the same setting: the value for `COc1ccc(-c2cc(-c3ccc(S(C)(=O)=O)cc3)c(-c3ccccc3)c(=O)o2)cc1` was 31.5 µM; that for `COc1ccc(-c2cc(-c3ccc(F)cc3)c(-c3ccc(S(C)(=O)=O)cc3)c(=O)o2)cc1` was 20 µM.
In assay [1], `COc1ccc(-c2cc(-c3ccc(S(C)(=O)=O)cc3)c(-c3ccncc3)c(=O)o2)cc1` showed a half-maximal inhibitory concentration (IC50) of more than 100 µM. In addition, the Inhibition in assay [2] is listed as 55%; in assay [3], 58.3%. For the same compound, the ID50 in assay [4] was 21.4 mg/kg.
The matching figures for `CCOc1ccc(-c2cc(-c3ccccc3)c(-c3ccc(S(C)(=O)=O)cc3)c(=O)o2)cc1`: more than 100 µM, 75%, 58.3% and 5.6 mg/kg.
The matching figures for `COc1ccc(-c2cc(-c3ccccc3)c(-c3ccc(S(C)(=O)=O)cc3)c(=O)o2)cc1`: more than 100 µM, 69%, 37.5% and 19.2 mg/kg.
`CS(=O)(=O)c1ccc(-c2c(-c3ccccc3)cc(-c3ccc(N)cc3)oc2=O)cc1` yielded a half-maximal inhibitory concentration (IC50) in assay [1] of 32.5 µM. This counts as double-digit micromolar.
Take `CCOc1ccc(-c2cc(-c3ccc(F)cc3)c(-c3ccc(S(C)(=O)=O)cc3)c(=O)o2)cc1`: in assay [1], half-maximal inhibition (IC50) was put at 3.2 µM.
Same read-out and setting: under `COc1ccc(-c2cc(-c3ccc(S(C)(=O)=O)cc3)c(-c3cccnc3)c(=O)o2)cc1` stands 0.15 µM.
As for `CCOc1ccc(-c2cc(-c3ccc(S(C)(=O)=O)cc3)c(-c3ccc(F)cc3)c(=O)o2)cc1`, the concentration for half-maximal inhibition (IC50) in assay [1] was 1.07 µM.
Still for that read-out and setting: under `CCc1ccc(-c2cc(-c3ccccc3)c(-c3ccc(S(C)(=O)=O)cc3)c(=O)o2)cc1` stands more than 100 µM; under `CCOc1ccc(-c2cc(-c3ccc(S(C)(=O)=O)cc3)c(-c3ccccc3)c(=O)o2)cc1`, 31.6 µM.
